Data published in ChEMBL document CHEMBL4270544, “Design, synthesis and biological evaluation of a novel tubulin inhibitor 7a3 targeting the colchicine binding site” (Eur J Med Chem, 2018).
pIC50: −log10 of the molar value. Calls of active or inactive are those of the source. The rule behind the calls is not given here.

Legend:
[1] = test system: SK-OV-3; assay: Antiproliferative activity against human SKOV3 cells after 72 hrs by CCK8 assay; format: functional, cell-based; conditions: SK-OV-3, 72 h
Summary of the method: (§1)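 CCK-8 proliferation assay with CA-4 as positive control. IC50 is the concentration giving 50% inhibition of proliferation. Mean ± SEM from three independent experiments.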

[2] = test system: A549; assay: Antiproliferative activity against human A549 cells after 72 hrs by CCK8 assay; format: functional, cell-based; conditions: A549, 72 h; summary of the method: as §1
[3] = test system: CT26; assay: Antiproliferative activity against mouse CT26 cells after 72 hrs by CCK8 assay; format: functional, cell-based; conditions: CT26, 72 h; summary of the method: as §1
[4] = test system: MCF7; assay: Antiproliferative activity against human MCF7 cells after 72 hrs by CCK8 assay; format: functional, cell-based; conditions: MCF7, 72 h; summary of the method: as §1
[5] = test system: SK-OV-3; assay: Cell cycle arrest in human SKOV3 cells assessed as accumulation at G0/G1 phase at 40 nM after 24 hrs by propidium iodide staining based flow cytometry (reference value: 67.79%); format: functional
Summary of the method: (§2)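 SK-OV-3 cells exposed to 40, 80 or 160 nM for 24 h, with untreated cells as control. Stained with PI and analysed by flow cytometry for phase distribution. Mean ± SEM of three independent experiments; t-test against control.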

[6] = test system: SK-OV-3; assay: Cell cycle arrest in human SKOV3 cells assessed as accumulation at S phase at 40 nM after 24 hrs by propidium iodide staining based flow cytometry (reference value: 18.09%); format: functional; summary of the method: as §2
[7] = test system: SK-OV-3; assay: Cell cycle arrest in human SKOV3 cells assessed as accumulation at S phase at 80 nM after 24 hrs by propidium iodide staining based flow cytometry (reference value: 18.09%); format: functional; summary of the method: as §2
[8] = test system: SK-OV-3; assay: Cell cycle arrest in human SKOV3 cells assessed as accumulation at G0/G1 phase at 160 nM after 24 hrs by propidium iodide staining based flow cytometry (reference value: 67.79%); format: functional; summary of the method: as §2
[9] = test system: SK-OV-3; assay: Induction of apoptosis in human SKOV3 cells assessed as early apoptotic cells at 40 nM after 48 hrs by Annexin-V-FITC/propidium iodide staining based flow cytometry (reference value: 0.97%); format: functional
[10] = test system: SK-OV-3; assay: Induction of apoptosis in human SKOV3 cells assessed as late apoptotic cells at 40 nM after 48 hrs by Annexin-V-FITC/propidium iodide staining based flow cytometry (reference value: 3.93%); format: functional
[11] = test system: SK-OV-3; assay: Induction of apoptosis in human SKOV3 cells assessed as live cells at 80 nM after 48 hrs by Annexin-V-FITC/propidium iodide staining based flow cytometry (reference value: 94.43%); format: functional
[12] = test system: SK-OV-3; assay: Induction of apoptosis in human SKOV3 cells assessed as late apoptotic cells at 80 nM after 48 hrs by Annexin-V-FITC/propidium iodide staining based flow cytometry (reference value: 3.93%); format: functional
[13] = test system: SK-OV-3; assay: Induction of apoptosis in human SKOV3 cells assessed as early apoptotic cells at 160 nM after 48 hrs by Annexin-V-FITC/propidium iodide staining based flow cytometry (reference value: 0.97%); format: functional
[14] = test system: SK-OV-3; assay: Induction of apoptosis in human SKOV3 cells assessed as late apoptotic cells at 160 nM after 48 hrs by Annexin-V-FITC/propidium iodide staining based flow cytometry (reference value: 3.93%); format: functional
[15] = test system: SK-OV-3; assay: Antimigratory activity against human SKOV3 cells assessed as wound closure at 80 nM after 24 hrs by microscopy based scratch wound assay (reference value: 79.5 +/- 2.8%); format: functional
[16] = test system: SK-OV-3; assay: Antimigratory activity against human SKOV3 cells assessed as number of migrated cells at 50 nM after 24 hrs by crystal violet staining based transwell migration assay (reference value: 49.3 to 50.7); format: functional
[17] = test system: SK-OV-3; assay: Antimigratory activity against human SKOV3 cells assessed as number of migrated cells at 25 nM after 24 hrs by crystal violet staining based transwell migration assay (reference value: 49.3 to 50.7); format: functional
[18] = species: Bos taurus; assay: Inhibition of bovine MAP-rich tubulin polymerization at 2.5 uM measured every 1 min for 30 mins relative to control
Summary of the method: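 Purified tubulin polymerization followed at 37 °C by absorbance at 340 nm, read every 1 min for 30 min. Test concentrations 2.5, 10 and 40 µM. CA-4 at 10 µM served as positive control and DMSO (1%, v/v) as vehicle. Polymerization is expressed relative to the vehicle group.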

[19] = test system: SK-OV-3; assay: Inhibition of tubulin assembly in human SKOV3 cells assessed as disorganized spindle formation at 10 to 1000 nM after 24 hrs by DAPI staining based immunofluorescence microscopic method; format: functional, cell-based
Summary of the method: (§3)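 SK-OV-3 cells exposed to DMSO or 10, 100 or 1000 nM for 24 h. Fixed in methanol, stained with FITC anti-β-tubulin antibody, counterstained with DAPI, and imaged by confocal microscopy.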

[20] = test system: SK-OV-3; assay: Inhibition of tubulin assembly in human SKOV3 cells assessed as disorganized microtubule polymerization at 10 to 1000 nM after 24 hrs by DAPI staining based immunofluorescence microscopic method; format: functional, cell-based; summary of the method: as §3
[21] = Terminal half life in C57 mouse at 50 mg/kg, ip administered as single dose by LC-MS/MS analysis; format: ADME, organism-based; conditions: in vivo, read-out: beta t1/2 (converted)
Summary of the method: (§4)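 Male C57 mice, one intraperitoneal dose. Blood drawn from submaxillary vein at 0, 5, 15, 30 min and 1, 2, 4, 8, 12, 24 h. Plasma measured by LC/MS/MS in MRM mode with CA-4 as internal standard. Calibration by weighted linear regression over 0.01–500 ng/mL. Parameters obtained by non-compartmental analysis.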

[22] = Tmax in C57 mouse at 50 mg/kg, ip administered as single dose by LC-MS/MS analysis; format: ADME, organism-based; conditions: in vivo; summary of the method: as §4
[23] = Cmax in C57 mouse at 50 mg/kg, ip administered as single dose by LC-MS/MS analysis; format: ADME, organism-based; design: dose 50 mg/kg, route intraperitoneal; conditions: in vivo; summary of the method: as §4
[24] = AUC (0 to 24 hrs) in C57 mouse at 50 mg/kg, ip administered as single dose by LC-MS/MS analysis; format: ADME, organism-based; design: dose 50 mg/kg, time < 24 hr, route intraperitoneal; conditions: in vivo; summary of the method: as §4
[25] = test system: Mus musculus; assay: Area under the first moment curve (0 to infinity) in C57 mouse at 50 mg/kg, ip administered as single dose by LC-MS/MS analysis; format: ADME, organism-based; conditions: in vivo; summary of the method: as §4
[26] = test system: SK-OV-3; assay: Antitumor activity against human SKOV3 cells xenografted in Balb/c mouse assessed as reduction in tumor growth at 50 mg/kg, ip administered every two days for three times measured every 3 to 4 days relative to control; format: functional; design: scale not given: the % may be the effect or the level left
Summary of the method: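 Six-week-old Balb/c nude mice given subcutaneous SK-OV-3 cells in the back. Randomised into three groups at about 200 mm3 tumour size. Dosed 50 mg/kg intraperitoneally in 5% DMSO/olive oil every two days, three times; vehicle group as control. Tumour volume and body weight tracked; six animals per group, mean ± SEM, t-test.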

[27] = test system: SK-OV-3; assay: Cell cycle arrest in human SKOV3 cells assessed as accumulation at G2/M phase at 160 nM after 24 hrs by propidium iodide staining based flow cytometry (reference value: 14.12%)

## CCOc1ccc(-c2cn(C)nc2-c2cc(OC)c(OC)c(OC)c2)cc1
[1]
  pIC50: 7.77
[2]
  pIC50: 7.17
[3]
  pIC50: 7.24
[4]
  pIC50: 7.45
[5]
  Activity: 54.42%
[6]
  Activity: 20.99%
[7]
  Activity: 24.15%
[8]
  Activity: 8.05%
[9]
  Activity: 1.35%
[10]
  Activity: 6.65%
[11]
  Activity: 73.56%
[12]
  Activity: 18.67%
[13]
  Activity: 9.46%
[14]
  Activity: 47.36%
[15]
  Activity: 44.3%
[16]
  Activity: 21.7
[17]
  Activity: 27.3
[18]
  inhibition: 30.5%
[19]
  inhibition: Active
[20]
  inhibition: Active
[21]
  half-life: 100 min
[22]
  Tmax: 15 min
[23]
  Cmax: 882 ng/mL
[24]
  AUC(0-t) at 24 h: 1140 ng·h/mL
[25]
  AUMC: 1785 hr.hr.ng/ml
[26]
  Activity: 62.8%
[27]
  Activity: 65.79%
